Test results reported in ChEMBL document CHEMBL1154852, “Design, synthesis and pharmacological screening of potential anticonvulsant agents using hybrid approach” (Eur J Med Chem, 2010).

Experiments:
[1] = test system: Mus musculus; test: Anticonvulsant activity in Swiss albino mouse assessed as inhibition of isoniazide hydrazone-induced seizure at 10 mg/kg, ip administered 30 mins before isoniazide hydrazone challenge measured after 1 hr; format: functional; settings: route intraperitoneal
Summary of the method: (§1)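 Swiss albino mice, 30–35 g, given test drug 10 or 30 mg/kg i.p.; INH 250 mg/kg i.p. injected 30 min later. Animals showing excitement, myoclonic jerks, clonic and maximal seizures grouped, n=6. Readout: reduction of seizure duration (sec). Reference standard diazepam. Mean ± SEM; one-way ANOVA with Student–Newman–Keuls test.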

[2] = test system: Mus musculus; test: Anticonvulsant activity in Swiss albino mouse assessed as inhibition of isoniazide hydrazone-induced seizure at 30 mg/kg, ip administered 30 mins before isoniazide hydrazone challenge measured after 1 hr; format: functional; settings: route intraperitoneal; summary of the method: as §1
[3] = test system: Mus musculus; test: Anticonvulsant activity in Swiss albino mouse assessed as reduction of supramaximal electroshock-induced hind limb tonic extension response at 10 mg/kg, ip administered 30 mins before SME challenge measured after 1 hr; format: functional, Hindlimb; settings: route intraperitoneal
Summary of the method: (§2)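 Swiss albino mice of either sex, 30–35 g, n=6 per group, dosed 10 or 30 mg/kg i.p.; diazepam 5 mg/kg as standard. After 1 h, electroshock 42 mA for 0.2 s via ear electrodes. Readout: duration of hind limb extension phase (sec). Mean ± SEM; one-way ANOVA with Student–Newman–Keuls test.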

[4] = test system: Mus musculus; test: Anticonvulsant activity in Swiss albino mouse assessed as reduction of supramaximal electroshock-induced hind limb tonic extension response at 30 mg/kg, ip administered 30 mins before SME challenge measured after 1 hr; format: functional, Hindlimb; settings: route intraperitoneal; summary of the method: as §2
[5] = test system: Mus musculus; test: Toxicity in ip dosed Swiss albino mouse assessed as decrease in locomotor activity after 30 mins by actophotometer; format: organism-based; settings: in vivo, 0.5 h
Summary of the method: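 Actophotometer test in six mice per group, dosed 10 or 30 mg/kg i.p.; vehicle control 0.2% Tween 80 (0.3 ml/kg); diazepam 5 mg/kg as standard. Scored 30 min after dosing: beam interruptions counted over 10 min after 1 min acclimatization, before versus after treatment. Mean ± SEM.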

[6] = test system: Mus musculus; test: Toxicity in ip dosed Swiss albino mouse assessed as assessed as decrease in fall of time after 30 mins by rotarod test; format: organism-based; settings: in vivo, 0.5 h

SMILES | Activity [1] [s] | Activity [2] [s] | Activity [3] [s] | Activity [4] [s] | Activity [5] | Activity [6]
Cc1csc(NC(=O)c2ccccc2)c1C(=O)NN1C2=Nc3ccccc3NC(c3ccccc3O)C2SC1/C=C/c1ccccc1 (stereo not drawn) | 85.5 | 87.667 | 13.228 | 14.263 | Non-toxic | Non-toxic
Cc1csc(NC(=O)c2ccccc2)c1C(=O)NN1C2=Nc3ccccc3NC(c3cccc([N+](=O)[O-])c3)C2SC1/C=C/c1ccccc1 (stereo not drawn) | 71.33 | 78.833 | 15.328 | 14.907 | Non-toxic | Non-toxic
Cc1csc(NC(=O)c2ccccc2)c1C(=O)NN1C2=Nc3ccccc3NC(c3ccccc3Cl)C2SC1/C=C/c1ccccc1 (stereo not drawn) | 81.833 | 83.33 | 14.54 | 13.632 | Non-toxic | Non-toxic
Cc1csc(NC(=O)c2ccccc2)c1C(=O)NN1C2=Nc3ccccc3NC(c3ccc(N(C)C)cc3)C2SC1/C=C/c1ccccc1 (stereo not drawn) | 92.33 | 95.33 | 13.355 | 13 | Non-toxic | Non-toxic
COc1ccc(C2Nc3ccccc3N=C3C2SC(/C=C/c2ccccc2)N3NC(=O)c2c(C)csc2NC(=O)c2ccccc2)cc1 (stereo not drawn) | 101.83 | 108.5 | 15.328 | 14.907 | Non-toxic | Non-toxic
Cc1csc(NC(=O)c2ccccc2)c1C(=O)NN1C2=Nc3ccccc3NC(c3ccc(F)cc3)C2SC1/C=C/c1ccccc1 (stereo not drawn) | 69.833 | 74 | 16.442 | 15.408 | Non-toxic | Non-toxic
CN1C(=O)CN=C(c2ccccc2)c2cc(Cl)ccc21 [DIAZEPAM] | – | – | – | – | Non-toxic | Non-toxic
